“Also recorded” adds a separate entry of the source. Positions of bridges follow the written chain, without caps; N, C: chain ends. No end group written: not given here.
Columns and labels:
LAD2 mast cells [1] = assay: Ca^2+ mobilization in LAD2 mast cells; assay type: cell-based, human; details: indo-1 AM, C3a 10 nM, E7 1 µM, representative of 3 experiments; for intracellular Ca^2+ mobilization: 355/410 nm, E7S 1 µM, compound 48/80 1 µg/ml
In short: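 LAD2 cells were kept in StemPro-34 with supplements, 2 mM L-glutamine, penicillin, streptomycin and 100 ng/ml SCF, hemi-depleted weekly. Cells at 0.2 × 10^6/ml were loaded with 1 µM indo-1 AM plus 1 µM pluronic F-127 for 30 min at room temperature, washed and resuspended in HEPES-buffered saline. C3a (10 nM) or test peptide (1 µM) was added at marked times. Fluorescence was read at excitation 355 nm and emission 410 nm.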

HA-tagged human MrgX2 = assay: Degranulation of RBL-2H3 cells stably expressing MrgX2; assay type: cell-based; details: RBL-2H3 expressing MrgX2; for degranulation: peptides 1 µM, compound 48/80 100 ng/ml or antigen DNP-BSA 30 ng/ml, 30 min, representative of 3 experiments
In short: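 RBL-2H3 cells were nucleofected with HA-tagged receptor plasmid, selected in G418 (1mg/ml) and sorted by anti-HA staining for equivalent expression. 5 × 10^4 cells were primed overnight with mouse anti-DNP IgE (1 µg/ml), washed and stimulated 30 min in 0.1% BSA buffer. Supernatant β-hexosaminidase was read with 1 mM p-nitrophenyl-N-acetyl-β-D-glucosamine (1.5 h, 37°C), stopped with carbonate buffer, A405, as percent of Triton X-100 lysate total.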

mast cell = details: ref Hartmann et al., 1997; Nilsson et al., 1996; cited from earlier work
HA-tagged human MrgX1 = assay: Degranulation of RBL-2H3 cells stably expressing MrgX1; assay type: cell-based; details: RBL-2H3 expressing MrgX1; for degranulation: peptides 1 µM, compound 48/80 100 ng/ml or antigen DNP-BSA 30 ng/ml, 30 min, representative of 3 experiments
[2] = test system: bone marrow-derived mast cells; details: ref Erdei et al., 2004, Soruri et al., 2008; cited from earlier work
[3] = test system: rat basophilic leukemia, RBL-2H3 cells; details: ref Erdei et al., 2004, Soruri et al., 2008; cited from earlier work
HMC-1 cells [4] = details: ref Ahamed et al., 2004, Ali et al., 2000; cited from earlier work
HMC-1 cells [5] = assay: Ca^2+ mobilization in HMC-1 cells; assay type: cell-based, human; details: representative of 3 experiments; for intracellular Ca^2+ mobilization: indo-1 AM, 355/410 nm, C3a 10 nM, E7 1 µM, E7S 1 µM, compound 48/80 1 µg/ml
In short: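 HMC-1 cells were grown in IMDM with 10% FCS, 2 mM L-glutamine, penicillin and streptomycin. Cells at 1 × 10^6/ml were loaded with 1 µM indo-1 AM plus 1 µM pluronic F-127 for 30 min at room temperature, then washed and resuspended in HEPES-buffered saline. Stimuli were added sequentially at marked times: C3a 10 nM, test peptide 1 µM, test secretagogue 1 µg/ml. Fluorescence was read at excitation 355 nm and emission 410 nm.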

[6] = test system: peripheral blood CD34^+ cell-derived mast cells; details: ref Fukuoka et al., 2008, Lappalainen et al., 2007, Oskeritzian et al., 2005, Venkatesha et al., Woolhiser et al., 2004; cited from earlier work
LAD2 mast cells [7] = assay: Degranulation; assay type: cell-based, human; details: 30 min, β-hexosaminidase release; for degranulation: different concentrations, 3 – 4 experiments
In short: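 LAD2 cells, kept in StemPro-34 with 100 ng/ml SCF, were seeded at 5 × 10^3 per well overnight with human IgE (1 µg/ml). After washing, they were exposed for 30 min to graded test-compound concentrations in buffer with 0.1% BSA. Released β-hexosaminidase was assayed with 1 mM p-nitrophenyl-N-acetyl-β-D-glucosamine (1.5 h, 37°C), stopped with 0.1 M Na2CO3/NaHCO3, and read at A405. Values are percent of the 0.1% Triton X-100 lysate total, mean ± S.E.M of 3–4 experiments.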

[8] = test system: CD34^+-derived human mast cells; assay: Degranulation; assay type: cell-based; details: 30 min, E7 or E7S 1 µM, 3 – 4 experiments
In short: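 Primary mast cells were grown 7–10 weeks from human CD34+ progenitors in StemPro-34 with SCF and IL-6 (100 ng/ml each), plus IL-3 (30 ng/ml) in the first week only. Cells (5 × 10^3 per well) were primed overnight with human IgE (1 µg/ml), washed, and stimulated 30 min in 0.1% BSA buffer with test peptides at 100 nM or 1 µM. β-Hexosaminidase release was measured at 405 nm and expressed as percent of lysate total, mean ± S.E.M of 3–4 experiments.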

[9] = ref Lu et al., 1984; cited from earlier work
C5a receptor = details: ref Subramanian, 2011; cited from earlier work
MrgX2 [10] = details: requires tryptophan and a positively charged residue; ref Subramanian, 2011; cited from earlier work
MrgX2 [11] = details: 2003, cited from earlier work; for structural requirement for MrgX2 activation: ref Robas et al.
MrgX1 = details: ref Lembo et al., 2002; Robas et al., 2003; cited from earlier work
C3a receptor [12] = details: guinea pig ileum, C3a versus C5a; ref Ember et al., 1991; cited from earlier work
guinea pig skin = details: ref Ember et al., 1991; cited from earlier work
guinea pig platelet = details: ref Ember et al., 1991; cited from earlier work
C3a receptor [13] = details: versus C3a receptor agonist peptide (C3aP), ref Ember et al., 1991; cited from earlier work
[14] = test system: mock transfected RBL-2H3 cells; assay: Degranulation of mock transfected RBL-2H3 cells; assay type: cell-based, rat; details: C3a 100 nM, peptides 1 µM, compound 48/80 100 ng/ml or antigen DNP-BSA 30 ng/ml, 30 min, representative of 3 experiments
In short: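 Rat RBL-2H3 cells, grown in DMEM with 10% FBS and mock-transfected, were seeded at 5 × 10^4 per well and sensitised with anti-DNP IgE (1 µg/ml, 16 h). After washing, they were challenged 30 min in 0.1% BSA buffer with test agents or DNP-BSA antigen. Supernatant β-hexosaminidase was assayed with 1 mM p-nitrophenyl-N-acetyl-β-D-glucosamine (1.5 h, 37°C) at A405, relative to a 0.1% Triton X-100 lysate. Data are representative of 3 experiments.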

## C3a: purified human anaphylatoxin C3a, from Complement Technology
LAD2 mast cells [1]
  intracellular Ca^2+ mobilization: induced Ca^2+ mobilization; also recorded: induced rapid Ca^2+ responses in LAD2 cells which peaked within seconds after stimulation
  duration/magnitude of Ca^2+ response, C3a versus E7: markedly reduced
HA-tagged human MrgX2; C3a (1 µM) in text
  degranulation by C3a: did not activate RBL-2H3 cells expressing MrgX1 or MrgX2; also recorded: at concentrations up to 1 µM did not induce degranulation in cells expressing either human MrgX1 or MrgX2
Mast cell
  mast cell chemoattractant activity: one of the most potent mast cell chemoattractants known
HA-tagged human MrgX1; C3a (1 µM) in text
  degranulation by C3a: did not activate RBL-2H3 cells expressing MrgX1 or MrgX2; also recorded: at concentrations up to 1 µM did not induce degranulation in cells expressing either human MrgX1 or MrgX2
[2]
  degranulation: does not induce degranulation
[3]
  degranulation: does not induce degranulation
HMC-1 cells [4]
  Ca^2+ mobilization: responds to C3a for a transient Ca^2+ mobilization
HMC-1 cells [5]; C3a 10 nM as second stimulus
  Ca^2+ response to C3a added after E7S or compound 48/80: fully responsive to C3a
HMC-1 cells [5]
  intracellular Ca^2+ mobilization: caused Ca^2+ mobilization in an immature mast cell line, HMC-1; also recorded: induced Ca^2+ mobilization of similar magnitude and duration in HMC-1 cells
[6]
  degranulation: induces degranulation
LAD2 mast cells [7]
  degranulation: induced Ca^2+ mobilization and degranulation in a differentiated human mast cell line, LAD2; also recorded: induced a dose-dependent degranulation of LAD2 mast cells

## LRAGSRYKKWALKWG [E7S]
LAD2 mast cells [1]
  intracellular Ca^2+ mobilization: induced robust and sustained Ca^2+ responses in LAD2 mast cells
HA-tagged human MrgX2
  degranulation: responded to CST, E7, E7S and compound 48/80
[8]
  degranulation of primary mast cells: these peptides induced degranulation in primary mast cells
HMC-1 cells [5]
  intracellular Ca^2+ mobilization: did not initiate Ca^2+ responses in this cell line
LAD2 mast cells [7]
  degranulation: also induced mast cell degranulation in a dose-dependent manner

## NYITELRRQHARASHLGLAR [C3aP]
[9]
  biological potency compared with natural C3a: expresses biological potency equal to natural C3a
[8]
  degranulation of primary mast cells: these peptides induced degranulation in primary mast cells
LAD2 mast cells [7]
  degranulation: as with LAD2 cells, these peptides induced degranulation

## PMX-53
C5a receptor
  C5a receptor antagonism: potent C5a receptor antagonist
MrgX2 [10]
  activation of human mast cells via MrgX2: activates human mast cells via MrgX2

## Pro-[Cys-Lys-Asn-Phe-Phe-Trp-Lys-Thr-Phe-Ser-Ser-Cys]-Lys (disulfide) (PCKNFFWKTFSSCK; disulfide 2-13) [CST, Cortistatin-14]
HA-tagged human MrgX2
  degranulation: responded to CST, E7, E7S and compound 48/80
MrgX2 [11]; ref Lembo et al., 2002, Robas et al.
  ligand of MrgX2: Ligands for MrgX1 and MrgX2 have been identified
MrgX2 [11]
  structural requirement for MrgX2 activation: both the N-terminal proline and the C-terminal lysine are required for MrgX2 activation

## Tyr-Gly-Gly-Phe-Met-Arg-Arg-Val-Gly-Arg-Pro-Glu-Trp-Trp-Met-Asp-Tyr-Gln-Lys-Arg-Tyr-Gly [BAM-22P, Bovine Adrenal Medulla Docosapeptide]
HA-tagged human MrgX1
  degranulation: responded only to BAM-22P and compound 48/80 for degranulation
MrgX1
  ligand of MrgX1: Ligands for MrgX1 and MrgX2 have been identified

## WWGKKYRASKLGLAR [E7]
C3a receptor [12]
  cross-desensitization of ileum contraction: cross-desensitized the ability of C3a but not C5a to induce guinea pig ileum contraction
LAD2 mast cells [1]
  intracellular Ca^2+ mobilization: induced Ca^2+ mobilization; also recorded: induced rapid Ca^2+ responses in LAD2 cells which peaked within seconds after stimulation
  duration/magnitude of Ca^2+ response, C3a versus E7: prominent and sustained response
HA-tagged human MrgX2
  degranulation: activated RBL-2H3 cells expressing MrgX2; also recorded: responded to CST, E7, E7S and compound 48/80
Guinea pig skin
  concentrations required to induce vascular permeability compared to C3aP: much lower concentrations of E7 were required to induce vascular permeability in guinea pig skin
Guinea pig platelet
  increase in guinea pig platelet aggregation activity compared to C3aP: ~ 1500%
[8]
  degranulation of primary mast cells: these peptides induced degranulation in primary mast cells
HMC-1 cells [5]
  intracellular Ca^2+ mobilization: caused Ca^2+ mobilization in an immature mast cell line, HMC-1; also recorded: induced Ca^2+ mobilization of similar magnitude and duration in HMC-1 cells
C3a receptor [13]
  potency relative to C3aP in guinea pigs: 12 –15 fold
LAD2 mast cells [7]
  potency for mast cell degranulation compared with C3a: its potency for mast cell degranulation was lower than that of C3a
  degranulation: induced Ca^2+ mobilization and degranulation in a differentiated human mast cell line, LAD2; also recorded: induced a dose-dependent increase in degranulation in LAD2 mast cells

## antigen: antigen (DNP-BSA, 30 ng/ml) on anti-DNP specific IgE-primed cells
HA-tagged human MrgX2
  degranulation: responded to antigen for degranulation
[14]
  degranulation: responded to antigen for degranulation
HA-tagged human MrgX1
  degranulation: responded to antigen for degranulation

## cortistatin-17 [CST-17]
MrgX2 [11]
  structural requirement for MrgX2 activation: both the N-terminal proline and the C-terminal lysine are required for MrgX2 activation
